Laboratory results published in ChEMBL document CHEMBL1129543, “Synthesis and evaluation of N-(phenylacetyl)trifluoromethanesulfonamides as anticonvulsant agents” (J Med Chem, 1996).

Tests used:
[1] = test system: Mus musculus; test: Inhibition of seizures induced in mice by a convulsant dose of bicuculline through ip administration; format: functional
Summary of the method: (§1)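 Phase V differentiation in mice: test drug given ip at time of peak therapeutic effect, then the CD₉₇ of each convulsant (picrotoxin, bicuculline, strychnine) given ip as a 0.5% solution; observation 30 min for bicuculline and strychnine, 45 min for picrotoxin. Drug in 30% PEG 400, 0.01 mL/g. ED₅₀ with 95% confidence intervals from ≥3 points in the 10-90% protection range, groups of 6-12 mice.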

[2] = test system: Mus musculus; test: Inhibition of seizures induced in mice by a convulsant dose of strychnine through ip administration; format: functional; summary of the method: as §1
[3] = test system: Mus musculus; test: Median effective dose was evaluated by subcutaneous pentylenetetrazole seizure test through intraperitoneal administration; format: functional
Summary of the method: (§2)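 Phase II in mice, ip dosing in 30% PEG 400. Groups of 6-12 mice per dose until at least three points fall in 10-90% protection. […] MES: 50 mA, 0.2 s corneal. scMet: pentylenetetrazol 85 mg/kg sc.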

[4] = test system: Mus musculus; test: Median Effective dose was evaluated by Subcutaneous pentylenetetrazole seizure test in mice by oral administration; format: functional
[5] = species on record: Mus musculus; test: Median hypnotic dose was evaluated by loss of righting reflex; format: functional
[6] = species on record: Mus musculus; test: Time to peak activity was evaluated by Maximal electroshock seizure test in hours; format: functional
[7] = test system: Mus musculus; test: Time to peak effect in mice was evaluated by Maximal electroshock seizure (MES) test in hours by oral administration; format: functional
Summary of the method: (§3)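 Oral dosing in 30% PEG 400: phase IV in mice (0.01 mL/g), phase VI in Sprague-Dawley rats (0.004 mL/g). ED50/TD50 found as in phase II, at the stated time of peak effect. MES current 50 mA in mice, 150 mA in rats. PTZ sc 85 mg/kg in mice, 70 mg/kg in rats. Toxicity by rotorod in mice; positional sense, gait and stance in rats. PI = TD50/ED50.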

[8] = test system: Mus musculus; test: Time to peak effect in mice was evaluated by Neurologic toxicity (rotarod test) in hours by oral administration; format: functional
Summary of the method: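 Oral dosing in mice in 30% PEG 400 (0.01 mL/g). Neurologic deficit was scored by the rotorod ataxia test, and the time of peak effect was given in hours.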

[9] = test system: Mus musculus; test: Time to peak effect in mice was evaluated by Subcutaneous pentylenetetrazole seizure test in hours by oral administration; format: functional; summary of the method: as §3
[10] = species on record: Mus musculus; test: Time to peak toxicity was evaluated by Maximal electroshock seizure test in hours; format: functional
[11] = test system: Rattus norvegicus; test: (§4) Median Effective dose was evaluated by Subcutaneous pentylenetetrazole seizure test in Rats by oral administration; format: functional
[12] = test system: Rattus norvegicus; test: (§5) Time to peak effect in Rats was evaluated by Maximal electroshock seizure (MES) test in hours by oral administration; format: functional; summary of the method: as §3
[13] = test system: Rattus norvegicus; test: (§6) Time to peak effect in Rats was evaluated by Subcutaneous pentylenetetrazole seizure test in hours by oral administration; format: functional; summary of the method: as §3
[14] = test system: Rattus norvegicus; test: (§7) Time to peak effect in Rats was evaluated by Neurologic toxicity (rotarod test) in hours by oral administration; format: functional
[15] = test system: Mus musculus; test: Inhibition of picrotoxin-induced seizures in mice by ip administration; format: functional; summary of the method: as §1
[16] = test system: Mus musculus; test: Median effective dose was evaluated by Maximal electroshock seizure test through intraperitoneal administration; format: functional; conditions: ip; summary of the method: as §2
[17] = test system: Mus musculus; test: Median Effective dose was evaluated by Maximal electroshock seizure (MES) test in mice by oral administration; format: functional
[18] = test system: Mus musculus; test: Median lethal dose was evaluated by mortality after 24 hr through ip injection administration; format: functional
Summary of the method: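 Mice were dosed ip in 30% PEG 400. Mortality was scored 24 h after injection in groups of eight. The 24-h LD₅₀ was derived as for the ED₅₀/TD₅₀, with 95% confidence intervals.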

[19] = test system: Mus musculus; test: Median toxic dose was evaluated by […] through intraperitoneal administration; format: functional
[20] = test system: Rattus norvegicus; test: Median Effective dose was evaluated by Maximal electroshock seizure (MES) test in Rats by oral administration; format: functional
[21] = test system: Rattus norvegicus; test: […] was evaluated by Neurologic toxicity (rotarod test) in Rats by oral administration; format: functional
[22] = test system: Mus musculus; test: Inhibition of picrotoxin-induced seizures in mice by ip administration at 250-1000 mg/kg (h= maximum 62.5% protection); format: functional, organism-based; summary of the method: as §1
[23] = test system: Mus musculus; test: Median Effective dose was evaluated by Maximal electroshock seizure (MES) test in mice by oral administration up to 2000 mg/kg; f=no protection; format: functional, organism-based; parameters: dose 2000 mg/kg
[24] = test system: Mus musculus; test: […] was evaluated by Neurologic toxicity (rotarod test) in mice by oral administration; format: functional; summary of the method: as §3
[25] = test system: Mus musculus; test: as §6; format: functional
Summary of the method: (§8)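 Oral dosing in Sprague-Dawley rats (30% PEG 400, 0.004 mL/g). Time to peak effect, in hours, was read in the MES test (150 mA, 60 Hz, corneal, 0.2 s; loss of tonic hind-leg extension) and in the scMet test (pentylenetetrazol 70 mg/kg sc; no clonus ≥5 s within 30 min).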

[26] = test system: Mus musculus; test: Median Effective dose was evaluated by Maximal electroshock seizure (MES) test in Rats by oral administration up to 1200 mg/kg; g= no protection; format: functional, organism-based; parameters: dose 1200 mg/kg
[27] = test system: Mus musculus; test: as §4; format: functional
[28] = test system: Mus musculus; test: as §5; format: functional; summary of the method: as §8
[29] = test system: Mus musculus; test: as §7; format: functional
[30] = test system: Mus musculus; test: Anti-seizure activity was evaluated by Maximal electroshock seizure (MES) test at dose 100 mg/kg after 0.5 hours; +++ denotes antiseizure activity; format: functional, organism-based; parameters: dose 100 mg/kg
Summary of the method: (§9)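 Phase I screen in mice: ip injection at 30, 100, 300 and 600 mg/kg in 30% PEG 400 (0.01 mL/g). Test run 0.5 h and 4 h after dosing. 60-Hz AC, 50 mA, via corneal electrodes for 0.2 s. Protection means abolition of hind-leg tonic extension. Scored ++++ to + for activity at 30 to 600 mg/kg.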

[31] = test system: Mus musculus; test: Anti-seizure activity was evaluated by Maximal electroshock seizure (MES) test at dose 100 mg/kg after 4.0 hours; +++ denotes antiseizure activity; format: functional, organism-based; parameters: dose 100 mg/kg; summary of the method: as §9
[32] = test system: Mus musculus; test: Anti-seizure activity was evaluated by Neurologic toxicity (rotarod test) at dose 600 mg/kg after 0.5 hours; + denotes neurotoxicity; format: functional, organism-based; parameters: dose 600 mg/kg
Summary of the method: (§10)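 Phase I neurotoxicity in mice by rotorod ataxia test. Compound given ip at 30, 100, 300 or 600 mg/kg in 30% PEG 400, read 0.5 h and 4 h after. Scored ++++ to + for toxicity at 30 to 600 mg/kg; - means no toxicity.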

[33] = test system: Mus musculus; test: Anti-seizure activity was evaluated by Neurologic toxicity (rotarod test) at dose 600 mg/kg after 4.0 hours; + denotes neurotoxicity; format: functional, organism-based; parameters: dose 600 mg/kg; summary of the method: as §10
[34] = test system: Mus musculus; test: Anti-seizure activity was evaluated by Subcutaneous pentylenetetrazole seizure test at dose 300 mg/kg after 0.5 hours; ++ denotes antiseizure activity; format: functional, organism-based; parameters: dose 300 mg/kg
Summary of the method: (§11)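 Phase I screen in mice: ip dosing at 30, 100, 300 and 600 mg/kg in 30% PEG 400, read 0.5 h and 4 h after. Pentylenetetrazol given sc at CD97 (85 mg/kg). Protection means no clonic spasm of at least 5 s over 30 min. Scored ++++ to + for 30 to 600 mg/kg.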

[35] = test system: Mus musculus; test: Anti-seizure activity was evaluated by Subcutaneous pentylenetetrazole seizure test at dose 300 mg/kg after 4.0 hours; ++ denotes antiseizure activity; format: functional, organism-based; parameters: dose 300 mg/kg; summary of the method: as §11
[36] = species on record: Rattus norvegicus; test: Protective index (TD50/ED50) was determined against MES induced seizure in rat.; format: functional
Summary of the method: as §3, with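 “rats.” for “rats. PTZ sc 85 mg/kg in mice, 70 mg/kg in rats.”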

[37] = species on record: Rattus norvegicus; test: Protective index (TD50/ED50) was determined against scMet induced seizure in rat.; format: functional
Summary of the method: as §3, with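 “rats.” for “rats. PTZ sc 85 mg/kg in mice, 70 mg/kg in rats.”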

[38] = test system: Mus musculus; test: Anti-seizure activity was evaluated by Maximal electroshock seizure (MES) test at dose 300 mg/kg after 0.5 hours; ++ denotes antiseizure activity; format: functional, organism-based; parameters: dose 300 mg/kg; summary of the method: as §9
[39] = test system: Mus musculus; test: Anti-seizure activity was evaluated by Neurologic toxicity (rotarod test) at dose 300 mg/kg after 4.0 hours; ++ denotes antiseizure activity; format: functional, organism-based; parameters: dose 300 mg/kg; summary of the method: as §10
[40] = test system: Mus musculus; test: Anti-seizure activity was evaluated by Subcutaneous pentylenetetrazole seizure test at dose 100 mg/kg after 0.5 hours; +++ denotes antiseizure activity; format: functional, organism-based; parameters: dose 100 mg/kg; summary of the method: as §11

Row | Compound | ED50 [1] [mg/kg] | ED50 [2] [mg/kg] | ED50 [3] [mg/kg] | ED50 [4] [mg/kg] | HD50 [5] [mg/kg] | TPE [6] | TPE [7] [h] | TPE [8] [h] | TPE [9] [h] | TPE [10] | ED50 [11] [mg/kg] | TPE [12] [h] | TPE [13] [h] | TPE [14] [h] | ED50 [16] [mg/kg] | LD50 [18] [mg/kg] | TD50 [19] [mg/kg] | Activity [32] | PI [36] | PI [37] | other results
1 | CCCC(CCC)C(=O)O [VALPROIC ACID] | 360 | 387 | 149 | 388 | 885 | 0.25 | 1 | 2 | 1 | 0.25 | 180 | 0.5 | 0.5 | 1 | – | – | – | – | – | – | –
2 | CCC1(c2ccccc2)C(=O)NC(=O)NC1=O [PHENOBARBITAL] | 38 | 28 | 13 | 13 | 135 | 1 | 2 | 2 | 2 | 0.5 | 12 | 5 | 5 | 0.5 | 22 | 265 | 69 | – | – | – | ED50 [15]: 95 mg/kg; ED50 [17]: 20 mg/kg; ED50 [20]: 9.1 mg/kg; TD50 [21]: 61 mg/kg
3 | CCC1(C)CC(=O)NC1=O (centres undefined) [ETHOSUXIMIDE] | 459 | – | 130 | 193 | 850 | 0.5 | 0.5 | 1 | 0.5 | 0.5 | – | – | – | – | > 1000 | 1810 | 441 | – | – | – | ED50 [22]: Max protection; ED50 [23]: No protection; TD50 [24]: 879 mg/kg; TPE [25]: 2 h; ED50 [26]: No protection; ED50 [27]: 54 mg/kg; TPE [28]: 2 h; TPE [29]: 2 h
4 | COc1cccc(CC(=O)NS(=O)(=O)C(F)(F)F)c1 | – | – | 77 | – | – | 2 | – | – | – | 2 | – | – | – | – | 19 | – | 325 | Antiseizure activity | 17 | 4.2 | Activity [30]: Antiseizure activity; Activity [31]: Antiseizure activity; Activity [33]: Antiseizure activity; Activity [34]: Antiseizure activity; Activity [35]: Antiseizure activity
5 | O=C(Cc1ccc(Cl)cc1)NS(=O)(=O)C(F)(F)F | – | – | 49 | – | – | 4 | – | – | – | 4 | – | – | – | – | 7.6 | – | 206 | Antiseizure activity | 27 | 4.2 | Activity [38]: Antiseizure activity; Activity [39]: Antiseizure activity; Activity [40]: Antiseizure activity
